{"source": "ChEMBL document CHEMBL1139214", "about": "“Lyngbyastatin 4, a dolastatin 13 analogue with elastase and chymotrypsin inhibitory activity from the marine cyanobacterium Lyngbya confervoides” (J Nat Prod, 2007)", "key": {"Prothrombin (Bos taurus)": {"target": "Prothrombin (Bos taurus) (UniProt P00735)", "experiment": "Inhibition of bovine plasma thrombin upto 30 uM", "assay_type": "cell-free"}, "[1]": {"experiment": "Inhibition of porcine pancreatic elastase", "design": "species or system Sus scrofa", "procedure,_shortened": "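Porcine pancreatic elastase (75 µg/mL enzyme solution) preincubated with compound in Tris-HCl, pH 8.0, at 30 °C for 20 min. Then 2 mM N-succinyl-Ala-Ala-Ala-p-nitroanilide substrate solution added. Absorbance increase at 405 nm read over 3–30 min. Dose–response analysis, IC50 determined.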"}, "[2]": {"experiment": "Inhibition of bovine pancreatic alpha chymotrypsin", "design": "species or system Bos taurus", "procedure,_shortened": "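Bovine pancreatic α-chymotrypsin (1 mg/mL enzyme solution) in 50 mM Tris-HCl, 100 mM NaCl, 1 mM CaCl2, pH 7.8. Test solution added, then 2 mM N-succinyl-Gly-Gly-Phe-p-nitroanilide substrate solution. Absorbance increase at 405 nm followed for 30 min. Dose–response analysis, IC50 determined.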"}, "Sus scrofa [3]": {"organism": "Sus scrofa", "experiment": "Inhibition of porcine pancreatic trypsin upto 30 uM", "procedure,_shortened": "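Porcine pancreatic trypsin (1 mg/mL enzyme solution) in 50 mM Tris-HCl, 100 mM NaCl, 1 mM CaCl2, pH 7.8. Test solution added, then 2 mM Nα-benzoyl-DL-arginine 4-nitroanilide hydrochloride substrate solution. Absorbance increase at 405 nm followed for 30 min. Dose–response analysis.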"}, "[4]": {"target": "Plasminogen (Homo sapiens) (UniProt P00747)", "sequence (P00747 97-580 limits assumed)": "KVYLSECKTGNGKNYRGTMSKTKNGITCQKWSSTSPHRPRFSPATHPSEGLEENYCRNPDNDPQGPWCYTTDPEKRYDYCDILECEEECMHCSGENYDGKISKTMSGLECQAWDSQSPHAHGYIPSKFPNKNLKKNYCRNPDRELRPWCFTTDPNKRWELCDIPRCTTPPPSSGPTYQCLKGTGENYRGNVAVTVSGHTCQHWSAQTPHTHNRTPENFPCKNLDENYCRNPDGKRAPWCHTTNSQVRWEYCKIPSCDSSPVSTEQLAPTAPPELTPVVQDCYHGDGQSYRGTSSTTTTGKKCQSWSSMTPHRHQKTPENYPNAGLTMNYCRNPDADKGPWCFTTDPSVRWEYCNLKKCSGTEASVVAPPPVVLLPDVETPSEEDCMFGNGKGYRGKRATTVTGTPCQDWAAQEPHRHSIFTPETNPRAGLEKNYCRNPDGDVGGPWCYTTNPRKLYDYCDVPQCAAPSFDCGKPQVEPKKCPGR", "sequence (P00747 581-810 limits assumed)": "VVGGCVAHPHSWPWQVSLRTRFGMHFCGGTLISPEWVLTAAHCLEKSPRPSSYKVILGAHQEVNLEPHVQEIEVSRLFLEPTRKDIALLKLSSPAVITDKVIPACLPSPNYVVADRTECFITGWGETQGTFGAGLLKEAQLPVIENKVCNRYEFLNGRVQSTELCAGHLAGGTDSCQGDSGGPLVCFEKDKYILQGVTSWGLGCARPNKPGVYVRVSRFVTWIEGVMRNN", "experiment": "Inhibition of human plasma plasmin upto 30 uM", "assay_type": "cell-free"}, "Sus scrofa [5]": {"organism": "Sus scrofa", "experiment": "Selectivity for porcine elastase over porcine trypsin"}, "[6]": {"experiment": "Selectivity for porcine elastase over human plasmin"}, "[7]": {"experiment": "Selectivity for porcine elastase over bovine thrombin"}, "[8]": {"experiment": "Selectivity for bovine alpha chymotrypsin over porcine trypsin"}, "[9]": {"experiment": "Selectivity for bovine alpha chymotrypsin over human plasmin"}, "Bos taurus": {"organism": "Bos taurus", "experiment": "Selectivity for bovine alpha chymotrypsin over bovine thrombin"}}, "note": "Calls of active or inactive are those of the source. The calls are words filed in the database; no cut-off is given here.", "data": [{"smiles": "C/C=C1\\NC(=O)[C@@H](NC(=O)[C@H](CCc2ccc(O)cc2)NC(=O)[C@H](C)NC(=O)[C@H](O)COS(=O)(=O)O)[C@@H](C)OC(=O)[C@H](C(C)C)NC(=O)[C@H](Cc2ccc(O)cc2)N(C)C(=O)[C@H](Cc2ccccc2)N2C(=O)[C@H](CC[C@H]2O)NC1=O", "note": "[LYNGBYASTATIN 4]", "values": [{"measurement": "Activity", "setting": "Prothrombin (Bos taurus)", "value": "inactive"}, {"measurement": "IC50", "setting": "[1]", "value": 30, "unit": "nM"}, {"measurement": "IC50", "setting": "[2]", "value": 300, "unit": "nM"}, {"measurement": "Activity", "setting": "Sus scrofa [3]", "value": "inactive"}, {"measurement": "Activity", "setting": "[4]", "value": "inactive"}, {"measurement": "Selectivity ratio", "setting": "Sus scrofa [5]", "value": "> 1000"}, {"measurement": "Selectivity ratio", "setting": "[6]", "value": "> 1000"}, {"measurement": "Selectivity ratio", "setting": "[7]", "value": "> 1000"}, {"measurement": "Selectivity ratio", "setting": "[8]", "value": "> 100"}, {"measurement": "Selectivity ratio", "setting": "[9]", "value": "> 100"}, {"measurement": "Selectivity ratio", "setting": "Bos taurus", "value": "> 100"}]}]}
